In BindingDB's records for doi:10.1016/j.bmcl.2011.06.023 (Merck Research Laboratories, 2011):
“And” between values parts separate entries of the source, which are not always exact repeats. Identical values can stand only once.

Legend:
[1] = target: Smoothened (Mus musculus) (UniProt P56726); test: Antagonist activity at smoothened expressed in mouse Shh Light2 cells assessed as inhibition of purmorphamine- induced Gli-dependent luciferase gene expression
[2] = target: Smoothened homolog (Homo sapiens, UniProt Q99835); test: Displacement of BODIPY-cyclopamine from human Smo expressed in HEK293 cells in presence of 2% fetal calf serum
Sequence of Smoothened homolog (Q99835 whole entry): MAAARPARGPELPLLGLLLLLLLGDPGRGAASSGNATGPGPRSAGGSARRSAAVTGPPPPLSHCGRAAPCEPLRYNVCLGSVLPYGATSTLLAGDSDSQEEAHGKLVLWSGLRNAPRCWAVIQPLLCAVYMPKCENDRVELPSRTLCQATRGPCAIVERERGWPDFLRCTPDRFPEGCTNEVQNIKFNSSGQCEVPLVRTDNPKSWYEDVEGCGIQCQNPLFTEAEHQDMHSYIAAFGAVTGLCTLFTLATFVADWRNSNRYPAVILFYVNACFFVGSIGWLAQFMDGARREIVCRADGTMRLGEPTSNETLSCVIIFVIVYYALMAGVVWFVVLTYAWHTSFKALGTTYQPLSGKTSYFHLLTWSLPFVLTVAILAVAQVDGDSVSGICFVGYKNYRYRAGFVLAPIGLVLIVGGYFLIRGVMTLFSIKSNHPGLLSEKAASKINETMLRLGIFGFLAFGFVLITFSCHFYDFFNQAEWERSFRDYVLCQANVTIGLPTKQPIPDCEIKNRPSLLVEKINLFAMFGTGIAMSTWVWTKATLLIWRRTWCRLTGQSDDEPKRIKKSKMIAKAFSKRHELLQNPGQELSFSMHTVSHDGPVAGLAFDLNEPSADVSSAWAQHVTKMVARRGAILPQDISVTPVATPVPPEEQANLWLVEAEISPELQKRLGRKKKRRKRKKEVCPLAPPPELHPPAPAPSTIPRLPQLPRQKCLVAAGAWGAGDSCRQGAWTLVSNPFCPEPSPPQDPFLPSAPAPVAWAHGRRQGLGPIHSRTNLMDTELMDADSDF
Summary of the method: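 Competition binding: displacement of fluorescently labeled bodipy-cyclopamine from recombinant human Smo expressed in HEK-293 cells. Run in 2% fetal calf serum and, separately, in 20% normal human serum. IC50 values are means of at least five experiments.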

Sequence of Smoothened (Mus musculus) (P56726 whole entry, looked up): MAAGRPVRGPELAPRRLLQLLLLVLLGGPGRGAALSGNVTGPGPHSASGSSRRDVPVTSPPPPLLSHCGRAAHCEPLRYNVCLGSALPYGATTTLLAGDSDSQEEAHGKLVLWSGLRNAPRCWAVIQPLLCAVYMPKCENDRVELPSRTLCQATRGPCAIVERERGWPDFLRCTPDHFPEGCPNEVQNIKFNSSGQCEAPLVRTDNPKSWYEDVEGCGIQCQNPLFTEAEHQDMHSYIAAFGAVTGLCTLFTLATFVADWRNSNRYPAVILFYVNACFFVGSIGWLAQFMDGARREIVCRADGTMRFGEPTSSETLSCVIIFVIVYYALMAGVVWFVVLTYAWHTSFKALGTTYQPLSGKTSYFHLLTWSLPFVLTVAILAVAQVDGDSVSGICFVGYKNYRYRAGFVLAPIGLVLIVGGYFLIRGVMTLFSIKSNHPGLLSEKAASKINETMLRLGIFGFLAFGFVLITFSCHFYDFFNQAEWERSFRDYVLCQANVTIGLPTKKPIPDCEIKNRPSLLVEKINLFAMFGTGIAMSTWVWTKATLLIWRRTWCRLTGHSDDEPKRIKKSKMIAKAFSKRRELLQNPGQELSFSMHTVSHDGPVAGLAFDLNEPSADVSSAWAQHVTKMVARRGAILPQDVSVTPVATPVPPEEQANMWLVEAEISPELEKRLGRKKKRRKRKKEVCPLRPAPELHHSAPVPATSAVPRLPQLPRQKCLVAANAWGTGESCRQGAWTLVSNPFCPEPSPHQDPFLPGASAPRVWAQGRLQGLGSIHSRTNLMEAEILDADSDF

Row | SMILES | IC50 [1] | IC50 [2]
1 | O=C(Nc1cccnc1-c1ccsc1)N1CCn2c(c(O)n([C@H]3C[C@@H]3c3ccccc3)c2=O)C1 | 89 nM | –
2 | O=C(Nc1cccc(Cl)c1Cl)N1CCn2c(c(O)n([C@H]3C[C@@H]3c3ccccc3)c2=O)C1 | 270 nM and 430 nM | –
3 | O=C(Nc1ccccc1-c1ccccc1)N1CCn2c(c(O)n([C@H]3C[C@@H]3c3ccccc3)c2=O)C1 | 100 nM and 42 nM and 140 nM | 48 nM and 21 nM
4 | C[C@]12CN(C(=O)Nc3ccccc3-c3ccccc3)CCN1C(=O)N([C@H]1C[C@@H]1c1ccccc1)C2=O | 1400 nM | –
5 | O=C(Nc1cccc(Cl)c1Cl)N1CCn2c(c(O)n([C@@H]3C[C@H]3c3ccccc3)c2=O)C1 | 880 nM and 1400 nM | –

The remaining compounds from weak to strong by IC50 [1], led by results:

Row | IC50 [1] | IC50 [2] | SMILES
6 | 41 nM | – | CS(=O)(=O)c1cc(Cl)c(NC(=O)N2CCn3c(c(O)n([C@H]4C[C@@H]4c4ccccc4)c3=O)C2)c(Cl)c1
7 | 28 nM | – | O=C(Nc1cccnc1-c1ccccc1)N1CCn2c(c(O)n([C@H]3C[C@@H]3c3ccccc3)c2=O)C1
8 | 23 nM | – | C[C@@]12CN(C(=O)Nc3ccccc3-c3ccccc3)CCN1C(=O)N([C@H]1C[C@@H]1c1ccccc1)C2=O
9 | 17 nM | – | C[C@@]12CN(C(=O)Nc3ccnn3-c3ccccc3)CCN1C(=O)N([C@H]1C[C@@H]1c1ccccc1)C2=O
10 | 8 nM | – | O=C(Nc1ccnn1-c1cccc(Cl)c1)N1CCn2c(c(O)n([C@H]3C[C@@H]3c3ccccc3)c2=O)C1
11 | 6 nM | – | O=C(Nc1ccnn1-c1cccc(F)c1)N1CCn2c(c(O)n([C@H]3C[C@@H]3c3ccccc3)c2=O)C1
